Columns and labels:
[1] = test system: Human immunodeficiency virus 1; assay: Inhibitory concentration required to inhibit HIV-induced cytopathicity in CEM-4 cells by 50% based in the MTT assay; Not active; assay type: functional, organism-based
E6SM = assay: Minimum cytotoxic concentration required to cause a microscopically detectable alteration of normal cell morphology in E6SM cells; assay type: functional, Homo sapiens
How it was run: (§1)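 Uninfected E6SM, HeLa or Vero cells were exposed to compound and examined by microscopy. MCC is the lowest concentration causing a detectable alteration of normal cell morphology.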

Vaccinia virus = assay: Concentration required to inhibit Vaccinia induced cytopathicity in E6SM cells by 50%; assay type: functional, organism-based; details: Orthopoxvirus vaccinia
[2] = test system: Vesicular stomatitis virus; assay: Concentration required to inhibit vesicular stomatitis induced cytopathicity in E6SM cells by 50%; assay type: functional, organism-based
HEL = assay: Minimum cytotoxic concentration required to cause a microscopically detectable alteration of normal cell morphology in HEL cells; assay type: functional, Homo sapiens
Human betaherpesvirus 5 [3] = assay: Concentration required to inhibit HCMV(AD169) induced cytopathicity in HEL cells by 50%; assay type: functional, organism-based; details: Human betaherpesvirus 5, HEL
How it was run: (§2)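 Virus was added to the cell monolayers in the presence of compound. Incubation continued until the viral cytopathic effect was scored. IC50 is the concentration that reduced virus-induced cytopathicity by 50%.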

Human betaherpesvirus 5 [4] = assay: Concentration required to inhibit HCMV(Davis) induced cytopathicity in HEL cells by 50%; assay type: functional, organism-based; details: Human betaherpesvirus 5, HEL; how it was run: as §2
HeLa = assay: Minimum cytotoxic concentration required to cause a microscopically detectable alteration of normal cell morphology in HeLa cells; assay type: functional, Homo sapiens; how it was run: as §1
Coxsackievirus = assay: Concentration required to inhibit Coxsackie induced cytopathicity in HeLa cells by 50%; assay type: functional, organism-based; how it was run: as §2
Poliovirus 1 = assay: Concentration required to inhibit Polio-1 induced cytopathicity in HeLa cells by 50%; assay type: functional, organism-based; details: Enterovirus C
[5] = test system: Human immunodeficiency virus 1; assay: Concentration required to inhibit by 50% syncytium formation between MOLT-4 cells and HIV-1(IIIB); assay type: functional, organism-based; details: Human immunodeficiency virus 1, MOLT-4
How it was run: (§3)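 Uninfected MOLT-4 cells were co-cultured with HUT-78 cells chronically infected with HIV-1 (IIIB) or HIV-2 (ROD), in the presence of compound. The end point was syncytium formation, and IC50 is the concentration giving 50% inhibition. Values are means of two separate experiments.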

MT4 = assay: Concentration required to reduce the viability of mock-infected MT-4 cells by 50%; assay type: functional; details: Homo sapiens
How it was run: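 Mock-infected MT-4 cells were exposed to compound. CC50 is the concentration that reduced cell viability by 50%. Values are means of two separate experiments.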

[6] = test system: Human immunodeficiency virus 1; assay: Concentration required to inhibit HIV-1 induced cytopathicity in MT-4 cells by 50%; assay type: functional, organism-based; details: Human immunodeficiency virus 1, MT4
How it was run: (§4)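 MT-4 cells were infected with HIV-1 (strain HTLV-IIIB/LAI) or HIV-2 (strain LAV-2 ROD) and exposed to compound. IC50 is the concentration that inhibited HIV-induced cytopathicity by 50%. Values are means of two separate experiments.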

[7] = test system: Human immunodeficiency virus 2; assay: Concentration required to inhibit HIV-2 induced cytopathicity in MT-4 cells by 50%; assay type: functional, organism-based; details: Human immunodeficiency virus 2, MT4; how it was run: as §4
[8] = test system: Human immunodeficiency virus 2; assay: Concentration required to inhibit by 50% syncytium formation between MOLT-4 cells and HIV-2 (ROD) infected HUT-78 cells; assay type: functional, organism-based; details: Human immunodeficiency virus 2, MOLT-4; how it was run: as §3
Vero = assay: Minimum cytotoxic concentration required to cause a microscopically detectable alteration of normal cell morphology in Vero cells; assay type: functional, Chlorocebus sabaeus; how it was run: as §1
Junin virus = assay: Concentration required to inhibit Junin induced cytopathicity in Vero cells by 50%; assay type: functional, organism-based; details: Mammarenavirus juninense
Sindbis virus = assay: Concentration required to inhibit Sindbis induced cytopathicity in Vero cells by 50%; assay type: functional, organism-based; how it was run: as §2
Tacaribe virus = assay: Concentration required to inhibit Tacaribe induced cytopathicity in Vero cells by 50%; assay type: functional, cell-based; details: Mammarenavirus tacaribeense
Human respirovirus 3 = assay: Concentration required to inhibit parainfluenza-3 induced cytopathicity in Vero cells by 50%; assay type: functional, organism-based; details: Human respirovirus 3, Vero; how it was run: as §2
[9] = test system: Mammalian orthoreovirus 1; assay: Concentration required to inhibit reovirus-1 induced cytopathicity in Vero cells by 50%; assay type: functional, organism-based; details: Mammalian orthoreovirus 1, Vero; how it was run: as §2
Semliki Forest virus = assay: Concentration required to inhibit forest induced cytopathicity in Vero cells by 50%; assay type: functional, organism-based; how it was run: as §2
CEM-4 = assay: Cytotoxic concentration required to reduce the viability of uninfected cells by 50% after 5 days of incubation in the presence on CEM-4 cells.; assay type: functional; details: Homo sapiens, CEM-4, 120 h
How it was run: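 Uninfected CEM-4 cells were incubated with compound for 5 days. CC50 is the concentration that reduced viability by 50%. Values average at least two separate experiments.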

Human alphaherpesvirus 2 = assay: Concentration required to inhibit HSV-2(G) induced cytopathicity in E6SM cells by 50%; details: Human alphaherpesvirus 2, E6SM
Human alphaherpesvirus 1 [10] = assay: Concentration required to inhibit HSV-1(KOS) induced cytopathicity in E6SM cells by 50%; details: Human alphaherpesvirus 1, E6SM
Human alphaherpesvirus 1 [11] = assay: Concentration required to inhibit HSV-1 TK-(B2006) induced cytopathicity in E6SM cells by 50%; details: Human alphaherpesvirus 1, E6SM
[12] = test system: Human immunodeficiency virus 1; assay: Inhibitory concentration required to inhibit HIV-induced cytopathicity in CEM-4 cells by 50% based in the MTT assay; assay type: functional, organism-based; details: Human immunodeficiency virus 1, CEM-4

SMILES	MMC (E6SM) [µg/mL]	IC50 (Vaccinia virus) [µg/mL]	IC50 [2] [µg/mL]	MMC (HEL) [µg/mL]	IC50 (Human betaherpesvirus 5 [3]) [µg/mL]	IC50 (Human betaherpesvirus 5 [4]) [µg/mL]	MMC (HeLa) [µg/mL]	IC50 (Coxsackievirus) [µg/mL]	IC50 (Poliovirus 1) [µg/mL]	IC50 [5] [µg/mL]	CC50 (MT4) [µg/mL]	IC50 [6] [µg/mL]	IC50 [7] [µg/mL]	IC50 [8] [µg/mL]	MMC (Vero) [µg/mL]	IC50 (Junin virus) [µg/mL]	IC50 (Sindbis virus) [µg/mL]	IC50 (Tacaribe virus) [µg/mL]	IC50 (Human respirovirus 3) [µg/mL]	IC50 [9] [µg/mL]	other results
CCCCCCCCCCCCSCCCCCCCCCCCCC(=O)NCCCCCCCCCCC(=O)NCCC(=O)[O-].[Na+]	>200	> 200	> 200	>50	25	20	>200	> 200	> 200	10	> 250	3	12	10	>200	43	> 200	50	> 200	> 200	IC50 [1]: Not Active; IC50 (Semliki Forest virus): > 200 µg/mL; CC50 (CEM-4): 42 µg/mL; IC50 (Human alphaherpesvirus 2): 20 µg/mL; IC50 (Human alphaherpesvirus 1 [10]): 20 µg/mL; IC50 (Human alphaherpesvirus 1 [11]): 20 µg/mL
CCCCCCCCCCCCSCCCCCCCCCCC(=O)N(C)CCCCCCCCCCC(=O)[O-].[Na+]	>400	> 200	> 200	>50	> 50	> 50	>200	> 200	> 200	150	128	28	70	150	>200	> 50	> 200	> 50	> 200	> 200	IC50 [1]: Not Active; IC50 (Semliki Forest virus): > 200 µg/mL; CC50 (CEM-4): > 200 µg/mL; IC50 (Human alphaherpesvirus 2): 70 µg/mL; IC50 (Human alphaherpesvirus 1 [10]): > 200 µg/mL; IC50 (Human alphaherpesvirus 1 [11]): > 200 µg/mL
CCCCCCCCCCCCSCCCCCCCCCCCCC(=O)NCCCCCCCCCCC(=O)[O-].[Na+]	>200	> 200	> 200	>50	> 50	35	>200	> 200	> 200	50	136	20	47	150	>200	> 50	> 200	> 50	> 200	> 200	IC50 [1]: Not Active; IC50 (Semliki Forest virus): > 200 µg/mL; CC50 (CEM-4): 37 µg/mL; IC50 (Human alphaherpesvirus 2): > 200 µg/mL; IC50 (Human alphaherpesvirus 1 [10]): > 200 µg/mL; IC50 (Human alphaherpesvirus 1 [11]): > 200 µg/mL
CCCCCCCCCCCCSCCCCCCCCCCCCCCCCCCCCCCCCCCCCCCCCCCCCCCCCCCCCCCCCCCC(=O)N(CC)CCCCCCCCCCC(=O)NC(CCC(=O)[O-])C(=O)O.[Na+] (stereo not given)	100	> 40	> 40	>50	10	5	>200	> 200	> 200	6	> 250	0.1	7	30	>40	> 50	> 10	> 50	> 10	> 10	IC50 [12]: 1 µg/mL; IC50 (Semliki Forest virus): > 10 µg/mL; CC50 (CEM-4): > 300 µg/mL; IC50 (Human alphaherpesvirus 2): > 40 µg/mL; IC50 (Human alphaherpesvirus 1 [10]): 20 µg/mL; IC50 (Human alphaherpesvirus 1 [11]): 40 µg/mL
CCCCCCCCCCCCSCCCCCCCCCCCCCCCCCCCCCCCCCCCCCCCCC(=O)N(CC)CCCCCCCCCCC(=O)[O-].[Na+]	100	> 40	> 40	>50	9	9	>200	> 200	> 200	30	30	> 16	> 29	50	>200	20	> 200	> 20	> 200	> 200	IC50 [12]: > 11 µg/mL; IC50 (Semliki Forest virus): > 200 µg/mL; CC50 (CEM-4): 27 µg/mL; IC50 (Human alphaherpesvirus 2): 20 µg/mL; IC50 (Human alphaherpesvirus 1 [10]): > 40 µg/mL; IC50 (Human alphaherpesvirus 1 [11]): > 200 µg/mL

Reference: ChEMBL document CHEMBL1130289, “Polyanion inhibitors of human immunodeficiency virus and other viruses. 5. Telomerized anionic surfactants derived from amino acids” (J Med Chem, 1997)
